The text below walks through data of ChEMBL document CHEMBL4359914, “Design, synthesis and biological evaluation of stereo- and regioisomers of amino aryl esters as multidrug resistance (MDR) reversers” (Eur J Med Chem, 2019).

Data set [1] can be described thus: Chemical stability of compound assessed as half life in PBS at 1 uM incubated 120 mins by LC-MS/MS analysis. It counts as physicochemical. Put shortly: (§1)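 Analyte added to PBS or human plasma (healthy volunteer, stored at -80 °C) to 1 μM; incubated at 37 °C for 0, 30, 60 and 120 min, triplicate per time point. Internal standard solution added, centrifuged, supernatant dried under nitrogen and redissolved. Analyte quantified by LC-MS/MS in MRM mode; half-life derived from decay rate k.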

Data set [2] deals with T1, Broad substrate specificity ATP-binding cassette transporter ABCG2 (Homo sapiens, UniProt Q9UNQ0).
T1 sequence (Q9UNQ0 whole entry): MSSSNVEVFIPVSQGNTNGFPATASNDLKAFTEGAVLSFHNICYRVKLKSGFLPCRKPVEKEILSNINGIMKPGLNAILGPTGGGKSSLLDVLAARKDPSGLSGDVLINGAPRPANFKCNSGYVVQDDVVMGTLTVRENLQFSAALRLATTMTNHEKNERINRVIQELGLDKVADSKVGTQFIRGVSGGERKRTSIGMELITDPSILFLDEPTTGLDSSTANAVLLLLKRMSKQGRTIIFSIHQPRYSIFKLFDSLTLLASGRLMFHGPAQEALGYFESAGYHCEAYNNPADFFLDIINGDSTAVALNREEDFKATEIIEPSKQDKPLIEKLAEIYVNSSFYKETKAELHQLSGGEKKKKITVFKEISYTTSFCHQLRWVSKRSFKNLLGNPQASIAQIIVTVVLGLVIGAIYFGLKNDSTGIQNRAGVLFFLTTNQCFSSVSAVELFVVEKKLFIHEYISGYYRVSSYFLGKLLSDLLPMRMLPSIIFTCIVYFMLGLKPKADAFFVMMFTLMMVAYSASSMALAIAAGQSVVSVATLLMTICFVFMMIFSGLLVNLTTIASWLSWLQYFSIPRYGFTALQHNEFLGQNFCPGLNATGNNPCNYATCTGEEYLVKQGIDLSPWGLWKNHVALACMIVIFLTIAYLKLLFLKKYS
Briefly: Inhibition of BCRP (unknown origin) expressed in MDCK cells assessed as increase in Hoechst 33342 accumulation incubated for 30 mins by Hoechst 33342 dye based fluorescence assay. In kind it is cell-based. As to conditions: read-out: EC50.

Data set [3] concerns the target T2, ATP-dependent translocase ABCB1 (Homo sapiens, UniProt P08183). The data set can be described thus: Inhibition of P-gp in human K562/DOX cells assessed as drug level causing 50% increase in nuclear pirarubicin concentration incubated for 30 mins by fluorescence based assay. In kind it is cell-based. The conditions noted are these: read-out: I0.5.
Data set [4] concerns the target T2, ATP-dependent translocase ABCB1. Briefly: Inhibition of MDR1 (unknown origin) expressed in MDCK-MDR1 cells assessed as decrease in ATP consumption incubated for 2 hrs by ATPlite luminescence assay. It counts as cell-based. The conditions noted are these: mdck-mdr1, 2 h. For orientation: In ATP-based viability assays light output follows the ATP content of the culture.

Data set [5] has the same target. Briefly: Inhibition of P-gp in human K562/DOX cells assessed as drug level causing maximum increase in nuclear pirarubicin concentration incubated for 30 mins by fluorescence based assay relative to control. It counts as cell-based. As to conditions: 0.5 h.
For data set [6] the target is unchanged. The data set can be described thus: Inhibition of P-gp (unknown origin) expressed in MDCK-MDR1 cells assessed as increase in calcein-AM accumulation incubated for 30 mins by calcein-AM dye based fluorescence assay. It counts as cell-based.
A short description of data set [7]: Stability of compound in human plasma assessed as half life at 1 uM incubated for 120 min by LC-MS/MS analysis. It counts as ADME, cell-free. Put shortly: as §1

A value given as a limit tells only on which side of the number the result lay.

T2 sequence (P08183 whole entry): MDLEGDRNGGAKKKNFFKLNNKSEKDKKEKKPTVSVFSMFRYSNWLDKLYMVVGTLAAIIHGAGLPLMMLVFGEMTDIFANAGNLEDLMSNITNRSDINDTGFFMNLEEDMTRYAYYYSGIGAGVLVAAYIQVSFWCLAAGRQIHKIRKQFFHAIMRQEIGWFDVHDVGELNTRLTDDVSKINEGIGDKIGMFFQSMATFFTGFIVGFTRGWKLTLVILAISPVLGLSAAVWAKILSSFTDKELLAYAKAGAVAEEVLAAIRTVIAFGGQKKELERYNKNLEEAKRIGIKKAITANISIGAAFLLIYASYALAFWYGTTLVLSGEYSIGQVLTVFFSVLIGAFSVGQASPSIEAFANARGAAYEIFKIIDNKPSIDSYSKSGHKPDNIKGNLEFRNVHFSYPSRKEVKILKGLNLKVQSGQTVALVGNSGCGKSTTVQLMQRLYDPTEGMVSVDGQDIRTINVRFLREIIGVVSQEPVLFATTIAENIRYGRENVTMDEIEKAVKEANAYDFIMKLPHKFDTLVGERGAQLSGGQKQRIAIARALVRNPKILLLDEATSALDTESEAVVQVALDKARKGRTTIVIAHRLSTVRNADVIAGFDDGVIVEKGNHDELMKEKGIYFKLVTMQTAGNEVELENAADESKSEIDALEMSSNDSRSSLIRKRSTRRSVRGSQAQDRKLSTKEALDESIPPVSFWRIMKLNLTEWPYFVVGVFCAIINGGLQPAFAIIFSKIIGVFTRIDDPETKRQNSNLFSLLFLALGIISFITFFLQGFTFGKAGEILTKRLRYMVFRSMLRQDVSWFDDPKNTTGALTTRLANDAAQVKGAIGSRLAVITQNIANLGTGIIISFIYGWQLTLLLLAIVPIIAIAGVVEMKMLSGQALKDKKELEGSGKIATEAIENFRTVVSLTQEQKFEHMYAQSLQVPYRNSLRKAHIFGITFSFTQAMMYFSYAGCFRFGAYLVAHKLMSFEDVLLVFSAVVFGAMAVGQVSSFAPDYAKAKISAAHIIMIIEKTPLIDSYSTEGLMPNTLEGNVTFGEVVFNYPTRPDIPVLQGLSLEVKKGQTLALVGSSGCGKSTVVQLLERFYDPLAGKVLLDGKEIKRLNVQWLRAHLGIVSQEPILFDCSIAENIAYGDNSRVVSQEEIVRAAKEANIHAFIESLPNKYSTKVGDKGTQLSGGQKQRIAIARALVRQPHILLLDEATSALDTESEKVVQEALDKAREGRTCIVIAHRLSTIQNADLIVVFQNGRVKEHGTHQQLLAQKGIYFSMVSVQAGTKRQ

In general, half-life refers to the time needed for the level to fall by half in the phase considered. For orientation: EC50 means the concentration at which the effect is half-maximal. Regarding `COc1cc(/C=C/C(=O)OCCCN(C)C[C@H](C)COC(=O)c2c3ccccc3cc3ccccc23)cc(OC)c1OC`, the half-life at 1 µM in data set [1] and in data set [7] was not below 4 h each time. Besides, the EC50 in data set [2] was 11000 nM; in data set [6], 910 nM. Also, in data set [3], the IC50 was found to be 40 nM. Besides, in data set [4], the “inhibition (INH)” value is listed as “Not Active”. Also, the Alpha max in data set [5] is listed as 0.99.
Consider `COc1cc(/C=C/C(=O)OCCCCCCCN(C)C[C@H](C)COC(=O)c2cc(OC)c(OC)c(OC)c2)cc(OC)c1OC`, for which the half-life at 1 µM in data set [1] and in data set [7] was not below 4 h in each case. Also, the EC50 is 2500 nM in data set [2] and 550 nM in data set [6]. Moreover, the IC50 in data set [3] amounted to 130 nM. Also, the “inhibition (INH)” value in data set [4] is recorded as “Not Active”. For the same molecule, in data set [5], the Alpha max was determined as 0.7.
In the case of `COc1cc(/C=C/C(=O)OCCCCCCCN(C)C[C@@H](C)COC(=O)c2cc(OC)c(OC)c(OC)c2)cc(OC)c1OC`, the half-life at 1 µM in data set [1] and in data set [7] was not below 4 h in each case. Besides, the EC50 in data set [2] is 4300 nM; in data set [6] it was 650 nM. Also, the IC50 in data set [3] came to 120 nM. For the same molecule, in data set [4], the “inhibition (INH)” value was “Not Active”. The Alpha max in data set [5] is given as 0.83.
For `COc1cc(/C=C/C(=O)OCCCCCN(C)C[C@H](C)COC(=O)c2cc(OC)c(OC)c(OC)c2)cc(OC)c1OC`, the half-life at 1 µM in data set [1] and in data set [7] was not below 4 h in each case. The EC50 in data set [2] is 8100 nM; in data set [6], 110 nM. In data set [3], the IC50 was 240 nM. The “inhibition (INH)” value in data set [4] is on record as “Not Active”. In addition, the Alpha max in data set [5] is on record as 0.75.
For `COc1cc(/C=C/C(=O)OC[C@H](C)CN(C)CCCCCCCOC(=O)c2c3ccccc3cc3ccccc23)cc(OC)c1OC`, the half-life at 1 µM in data set [1] and in data set [7] was not below 4 h throughout. Moreover, the EC50 in data set [2] is 6400 nM; in data set [6], 1400 nM. Besides, the IC50 in data set [3] was 970 nM. Besides, the “inhibition (INH)” value in data set [4] is given as “Not Active”. The Alpha max in data set [5] is listed as 0.65.
In the case of `COc1cc(/C=C/C(=O)OC[C@H](C)CN(C)CCCCCCCOC(=O)c2cc(OC)c(OC)c(OC)c2)cc(OC)c1OC`, the half-life at 1 µM was not below 4 h in data set [1] and 1.23 h in data set [7]. For the same molecule, the EC50 in data set [2] is 4700 nM; in data set [6] it was 820 nM. Moreover, the IC50 in data set [3] came to 590 nM. The “inhibition (INH)” value in data set [4] is given as “Not Active”. In addition, the Alpha max in data set [5] came to 0.81.
`COc1cc(/C=C/C(=O)OCCCCCN(C)C[C@@H](C)COC(=O)c2c3ccccc3cc3ccccc23)cc(OC)c1OC`: the half-life at 1 µM in data set [1] and in data set [7] was not below 4 h each time. For the same molecule, the figures for the EC50 in data set [2] and in data set [6] were 4600 nM and 810 nM, respectively. The IC50 in data set [3] amounted to 230 nM. Also, the “inhibition (INH)” value in data set [4] is “Not Active”. In data set [5], the Alpha max was 0.89.
`COc1cc(/C=C/C(=O)OC[C@@H](C)CN(C)CCCOC(=O)c2c3ccccc3cc3ccccc23)cc(OC)c1OC`: the half-life at 1 µM in data set [1] and in data set [7] was not below 4 h in each case. In addition, the EC50 in data set [2] is 2300 nM; in data set [6], 910 nM. Besides, in data set [3], the IC50 was 180 nM. Further, the “inhibition (INH)” value in data set [4] is reported as “Not Active”. Also, the Alpha max in data set [5] turned out to be 0.79.
`COc1cc(/C=C/C(=O)OCCCCCCCN(C)C[C@@H](C)COC(=O)c2c3ccccc3cc3ccccc23)cc(OC)c1OC`: the half-life at 1 µM in data set [1] and in data set [7] was not below 4 h throughout. Also, the EC50 is 6200 nM in data set [2] and 990 nM in data set [6]. In addition, in data set [3], the IC50 was found to be 200 nM. In addition, in data set [4], the “inhibition (INH)” value was “Not Active”. Moreover, in data set [5], the Alpha max was determined as 0.93.
On to `COc1cc(/C=C/C(=O)OCCCCCN(C)C[C@H](C)COC(=O)c2c3ccccc3cc3ccccc23)cc(OC)c1OC`, for which the half-life at 1 µM in data set [1] and in data set [7] was not below 4 h in each case. The EC50 in data set [2] was 4600 nM; in data set [6], 760 nM. The IC50 in data set [3] was 80 nM. Further, in data set [4], the “inhibition (INH)” value was “Not Active”. In data set [5], the Alpha max is reported as 0.75.
Take `COc1cc(/C=C/C(=O)OCCCN(C)C[C@@H](C)COC(=O)c2c3ccccc3cc3ccccc23)cc(OC)c1OC`: the half-life at 1 µM in data set [1] and in data set [7] was not below 4 h in each case. The EC50 in data set [2] was 6800 nM; in data set [6] it was 960 nM. Moreover, the IC50 in data set [3] is 170 nM. For the same molecule, the “inhibition (INH)” value in data set [4] was “Not Active”. In addition, the Alpha max in data set [5] is listed as 0.8.
Turning to `COc1cc(/C=C/C(=O)OC[C@@H](C)CN(C)CCCCCCCOC(=O)c2cc(OC)c(OC)c(OC)c2)cc(OC)c1OC`, the figures for the half-life at 1 µM in data set [1] and in data set [7] were not below 4 h and 0.5 h, respectively. In addition, the figures for the half-maximal effective concentration (EC50) in data set [2] and in data set [6] were 2300 nM and 320 nM, respectively. Besides, in data set [3], the IC50 stood at 380 nM. The “inhibition (INH)” value in data set [4] was “Not Active”. Moreover, the Alpha max in data set [5] stood at 0.74.
Take `COc1cc(/C=C/C(=O)OC[C@H](C)CN(C)CCCCCOC(=O)c2c3ccccc3cc3ccccc23)cc(OC)c1OC`: the half-life at 1 µM in data set [1] and in data set [7] was not below 4 h in each case. Moreover, the EC50 was 2300 nM in data set [2] and 720 nM in data set [6]. Moreover, the IC50 in data set [3] is 80 nM. In data set [4], the “inhibition (INH)” value is recorded as “Not Active”. Moreover, in data set [5], the Alpha max is on record as 0.88.
For the molecule `COc1cc(/C=C/C(=O)OC[C@@H](C)CN(C)CCCCCOC(=O)c2cc(OC)c(OC)c(OC)c2)cc(OC)c1OC`, the half-life at 1 µM in data set [1] is not below 4 h; in data set [7], 0.3 h. For the same molecule, the EC50 in data set [2] is 4200 nM; in data set [6], 1100 nM. Moreover, the IC50 in data set [3] amounted to 80 nM. Moreover, in data set [4], the “inhibition (INH)” value is “Not Active”. For the same molecule, the Alpha max in data set [5] was determined as 0.99.
`COc1cc(/C=C/C(=O)OC[C@@H](C)CN(C)CCCCCOC(=O)c2c3ccccc3cc3ccccc23)cc(OC)c1OC`: the half-life at 1 µM in data set [1] and in data set [7] was not below 4 h throughout. Further, the EC50 in data set [2] is 4700 nM; in data set [6] it was 690 nM. Besides, the IC50 in data set [3] stood at 30 nM. The “inhibition (INH)” value in data set [4] is listed as “Not Active”. For the same molecule, the Alpha max in data set [5] stood at 0.79.
Regarding `COc1cc(/C=C/C(=O)OC[C@H](C)CN(C)CCCOC(=O)c2c3ccccc3cc3ccccc23)cc(OC)c1OC`, the half-life at 1 µM in data set [1] and in data set [7] was not below 4 h throughout. Further, the EC50 in data set [2] is 5900 nM; in data set [6], 950 nM. In data set [3], the IC50 was 80 nM. Besides, the “inhibition (INH)” value in data set [4] is “Not Active”. Further, the Alpha max in data set [5] came to 0.99.
With `COc1cc(/C=C/C(=O)OC[C@H](C)CN(C)CCCOC(=O)c2cc(OC)c(OC)c(OC)c2)cc(OC)c1OC`, the half-life at 1 µM in data set [1] was not below 4 h; in data set [7], 1.95 h. Also, the 50% effective concentration (EC50) in data set [2] was 33500 nM; in data set [6], 710 nM. The IC50 in data set [3] was determined as 140 nM. Besides, the “inhibition (INH)” value in data set [4] is reported as “Not Active”. The Alpha max in data set [5] amounted to 0.99.
For the molecule `COc1cc(/C=C/C(=O)OCCCCCCCN(C)C[C@H](C)COC(=O)c2c3ccccc3cc3ccccc23)cc(OC)c1OC`, the half-life at 1 µM in data set [1] and in data set [7] was not below 4 h throughout. Besides, the figures for the EC50 in data set [2] and in data set [6] were 7200 nM and 1040 nM, respectively. For the same molecule, in data set [3], the IC50 amounted to 80 nM. Further, in data set [4], the “inhibition (INH)” value is given as “Not Active”. In data set [5], the Alpha max was 0.99.
